What all share (conditions): read-out: ED50 (the source's name)
Test [1] is described as follows: Cytotoxicity against rat ASK cells by SRB assay. (In general: In SRB staining, fixed cells bind dye roughly in proportion to their protein.)
In a further test the test system is Col2. Nature of the test: Cytotoxicity against human Col2 cells by SRB assay. It is filed as functional. A digest of the protocol: (§1)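 Colorimetric cytotoxicity read-out on a panel of cultured mammalian cancer cell lines, run by an earlier published method, with ellipticine as the positive control.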
The subject of the next test is P388. Nature of the test: Cytotoxicity against mouse P388 cells by SRB assay. It is filed as functional. A digest of the protocol:
as §1

Another test relates to KB. Nature of the test: Cytotoxicity against human KB cells by SRB assay. Type of test: functional. A digest of the protocol:
as §1

Test [2] in a line: Cytotoxicity against human BCA1 cells by SRB assay. Type of test: functional. The gist of the method:
as §1

The next test has as its system Lu1. Nature of the test: Cytotoxicity against human Lu1 cells by SRB assay. Type of test: functional. A digest of the protocol: as §1

In brackets after ≈: the same amount, converted by molar mass.

On to `O=C1C=C[C@H](OC(=O)/C=C/c2ccccc2)[C@H]([C@H](OC(=O)/C=C/c2ccccc2)[C@H](OC(=O)/C=C/c2ccccc2)c2ccccc2)O1`, for which the EC50 was more than 5 µg/mL in test [1]; more than 5 µg/mL in the test on Col2; 3.1 µg/mL (≈ 4.84 µM) with P388; more than 5 µg/mL in the test with KB; more than 5 µg/mL in test [2]; more than 5 µg/mL in the test on Lu1.

Take `O=C1C=C[C@H](OC(=O)/C=C/c2ccccc2)[C@H]([C@H](O)[C@H](O)c2ccccc2)O1`: the EC50 in test [1] was determined as 1.6 µg/mL (≈ 4.21 µM); with Col2 it was 1.9 µg/mL (≈ 4.99 µM); in the test with P388 it was 0.18 µg/mL (≈ 0.473 µM); in the test with KB, 1.7 µg/mL (≈ 4.47 µM); in test [2], 0.92 µg/mL (≈ 2.42 µM); in the test on Lu1, 1.9 µg/mL (≈ 4.99 µM).

For the compound `O=C1C=C[C@]2(C[C@H](O)[C@@H](c3ccccc3)O2)O1`, the EC50 in test [1] was 3.1 µg/mL (≈ 13.3 µM); in the test on Col2 it was 4 µg/mL (≈ 17.2 µM); in the test on P388, 1.1 µg/mL (≈ 4.74 µM); in the test on KB, 3.3 µg/mL (≈ 14.2 µM); in test [2] it was 3.2 µg/mL (≈ 13.8 µM); in the test on Lu1 it was more than 5 µg/mL.

Regarding `O=C(/C=C/c1ccccc1)O[C@@H]1[C@H]([C@@H](O)c2ccccc2)O[C@H]2CC(=O)O[C@@H]12` [(+)-CRASSALACTONE B], the EC50 was more than 5 µg/mL in test [1]; more than 5 µg/mL with Col2; 3.8 µg/mL (≈ 9.99 µM) in the test on P388; more than 5 µg/mL with KB; more than 5 µg/mL in test [2]; more than 5 µg/mL with Lu1.

As to `O=C(/C=C/c1ccccc1)O[C@H](c1ccccc1)[C@H]1O[C@@H]2CC(=O)O[C@@H]2[C@H]1O` [(+)-CRASSALACTONE C], the EC50 (in test [1]; in the test with Col2; with P388; with KB; in test [2]; in the test on Lu1) was more than 5 µg/mL in each case.

In the case of `COc1c(O)cc2c3c(cc4ccccc4c13)NC2=O` [ARISTOLACTAM AII], the EC50 is more than 5 µg/mL in test [1]; more than 5 µg/mL in the test on Col2; 2.7 µg/mL (≈ 10.2 µM) in the test with P388; more than 5 µg/mL with KB; more than 5 µg/mL in test [2]; more than 5 µg/mL in the test with Lu1.

As for `Cc1c2ccncc2c(C)c2c1[nH]c1ccccc12` [ELLIPTECINE], the EC50 was 0.6 µg/mL (≈ 2.44 µM) in test [1]; 0.53 µg/mL (≈ 2.15 µM) in the test with Col2; 0.52 µg/mL (≈ 2.11 µM) with P388; 0.65 µg/mL (≈ 2.64 µM) with KB; 0.65 µg/mL (≈ 2.64 µM) in test [2]; 0.56 µg/mL (≈ 2.27 µM) with Lu1.

The values above are taken from ChEMBL document CHEMBL1158128, “Cytotoxic styryl-lactones from the leaves and twigs of Polyalthia crassa” (2006).
